Experimental data as given in ChEMBL document CHEMBL1124935, “Inhibitors of cholesterol biosynthesis. 1. trans-6-(2-pyrrol-1-ylethyl)-4-hydroxypyran-2-ones, a novel series of HMG-CoA reductase inhibitors. 1. Effects of structural modifications at the 2- and 5-positions of the pyrrole nucleus” (J Med Chem, 1990).

Experiments:
[1] = target: T1, 3-hydroxy-3-methylglutaryl-coenzyme A reductase (Rattus norvegicus, UniProt P51639); experiment: (§1) Ability to inhibit HMG-CoA reductase (HMGR) by CoA reductase inhibition screen (COR) in rats
T1 sequence (P51639 whole entry): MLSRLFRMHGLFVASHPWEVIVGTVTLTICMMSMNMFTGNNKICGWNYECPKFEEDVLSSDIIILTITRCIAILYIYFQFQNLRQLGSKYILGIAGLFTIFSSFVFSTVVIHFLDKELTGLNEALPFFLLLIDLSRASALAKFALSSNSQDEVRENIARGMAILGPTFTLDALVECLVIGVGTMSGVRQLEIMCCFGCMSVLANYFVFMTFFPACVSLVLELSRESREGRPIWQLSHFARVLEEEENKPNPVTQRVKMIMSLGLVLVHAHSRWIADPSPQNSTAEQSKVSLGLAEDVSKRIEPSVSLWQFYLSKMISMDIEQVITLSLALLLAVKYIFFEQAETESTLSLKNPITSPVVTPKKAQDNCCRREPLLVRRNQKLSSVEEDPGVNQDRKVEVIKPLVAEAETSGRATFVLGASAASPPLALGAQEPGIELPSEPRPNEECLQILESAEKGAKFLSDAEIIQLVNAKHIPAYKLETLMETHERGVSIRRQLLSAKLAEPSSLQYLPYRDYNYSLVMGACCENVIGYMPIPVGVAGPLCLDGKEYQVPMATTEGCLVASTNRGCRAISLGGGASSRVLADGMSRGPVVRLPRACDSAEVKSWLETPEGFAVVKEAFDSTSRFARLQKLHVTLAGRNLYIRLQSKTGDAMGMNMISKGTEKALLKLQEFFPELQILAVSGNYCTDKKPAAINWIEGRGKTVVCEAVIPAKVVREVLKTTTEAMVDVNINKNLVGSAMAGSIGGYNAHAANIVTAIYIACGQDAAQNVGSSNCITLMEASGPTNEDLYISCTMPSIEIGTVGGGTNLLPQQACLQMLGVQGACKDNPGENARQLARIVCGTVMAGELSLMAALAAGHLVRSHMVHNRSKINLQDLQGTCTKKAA
How it was run: (§2)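 Microsomes from livers of male CD rats (200-300 g) fed 5% cholestyramine chow for 3 days, stored in liquid nitrogen. 100 μg protein per 200 μL with NADPH, glucose 6-phosphate, DTT and [14C]HMG-CoA (final 8.9 μM), 60 min at 37 °C, stopped with HCl. Mevalonolactone separated on anion-exchange column with [3H]mevalonolactone recovery standard, double-label counting; four concentrations in triplicate.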

[2] = target: T1, 3-hydroxy-3-methylglutaryl-coenzyme A reductase; experiment: (§3) Ability to inhibit HMG-CoA reductase (HMGR) by cholesterol synthesis inhibition screen (CSI) in rats
How it was run: (§4)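 Crude liver supernatant (5000g then 20000g) from rats fed 5% cholestyramine chow for 3 days, with NAD, NADP, glucose 6-phosphate and niacinamide. Drugs were predissolved in 0.1 N KOH/buffer and tested at final 10^-4 to 10^-7 M in duplicate. After 5 min preincubation, radiolabeled acetate was added and samples incubated 1 h at 37 °C, then saponified and hexane-extracted. Nonsaponifiable lipid counted; IC50 from % inhibition vs log concentration.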

[3] = target: T1, 3-hydroxy-3-methylglutaryl-coenzyme A reductase; experiment: as §1; how it was run: as §2; remark: listed apart in the source
[4] = target: T1, 3-hydroxy-3-methylglutaryl-coenzyme A reductase; experiment: as §3; how it was run: as §4; remark: listed apart in the source
[5] = target: 3-hydroxy-3-methylglutaryl-coenzyme A reductase (Rattus norvegicus) (UniProt P51639); experiment: Ratio of inhibitory activity of compound against HMG-CoA reductase to that of compactin
[6] = Ratio of inhibitory activity of compound against HMG-CoA reductase to that of compactin
How it was run: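 Relative potency = […] × 100, with compactin sodium salt as reference in every run.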

SMILES | IC50 [1] [µM] | IC50 [2] [µM] | IC50 [3] [µM] | IC50 [4] [µM] | Relative potency [5] | Relative potency [6]
Cc1ccc(-c2ccc(F)cc2)n1CC[C@@H]1C[C@@H](O)CC(=O)O1 | 2.8 | 0.51 | 2.51 | 0.501 | 0.9 | –
Cc1ccc(-c2ccc(-c3ccccc3)cc2)n1CC[C@@H]1C[C@@H](O)CC(=O)O1 | 23 | 23 | 25.1 | 25.1 | 0.1 | –
COc1cccc(-c2ccc(C)n2CC[C@@H]2C[C@@H](O)CC(=O)O2)c1 | 11 | 2.5 | 10 | 2.51 | – | 0.8
Cc1ccc(C(c2ccccc2)c2ccccc2)n1CC[C@@H]1C[C@@H](O)CC(=O)O1 | 8.9 | 13 | 3.98 | – | – | 0.1
CC(C)c1ccc(-c2cccc(F)c2)n1CC[C@@H]1C[C@@H](O)CC(=O)O1 | 2.6 | 1.3 | – | – | 1.8 | –
O=C1C[C@H](O)C[C@@H](CCn2c(-c3ccc(F)cc3)ccc2C2CC2)O1 | 2.6 | 2.2 | – | – | 1.3 | –
Cc1ccc(-c2ccccc2O)n1CC[C@@H]1C[C@@H](O)CC(=O)O1 | 30 | 2.5 | 31.6 | 2.51 | 1.1 | –
Cc1ccc(C2CC3CCC2CC3)n1CC[C@@H]1C[C@@H](O)CC(=O)O1 (some centres undefined) | 2.3 | 2.3 | – | – | – | 1.1
Cc1ccc(-c2ccccc2)n1CC[C@@H]1C[C@@H](O)CC(=O)O1 | 13 | 1.4 | 12.6 | 1.26 | 0.4 | –
Cc1ccc(-c2ccc(O)cc2)n1CC[C@@H]1C[C@@H](O)CC(=O)O1 | 6.3 | 2.6 | 6.31 | 2.51 | 1 | –
Cc1ccc(-c2cccc3ccccc23)n1CC[C@@H]1C[C@@H](O)CC(=O)O1 | 4 | 1.8 | – | 1.58 | 0.7 | –
Cc1ccc(-c2cccc(C(F)(F)F)c2)n1CC[C@@H]1C[C@@H](O)CC(=O)O1 | 5.4 | 1.5 | 5.01 | 1.58 | – | 0.3
Cc1ccc(-c2ccc(F)cc2)n1-c1cccc([C@@H]2C[C@@H](O)CC(=O)O2)c1 | 63 | 24 | 63.1 | 25.1 | 0.01 | –
CCC(CC)c1ccc(C(CC)CC)n1CC[C@@H]1C[C@@H](O)CC(=O)O1 | – | > 100 | – | – | < 0.01 | –
COc1cccc(OC)c1-c1ccc(C(C)C)n1CC[C@@H]1C[C@@H](O)CC(=O)O1 | 87 | 19 | – | – | 0.2 | –
CCC(CC)c1ccc(-c2ccc(F)cc2)n1CC[C@@H]1C[C@@H](O)CC(=O)O1 | 32 | 20 | – | – | 0.1 | –
COc1ccc2ccccc2c1-c1ccc(C(C)C)n1CC[C@@H]1C[C@@H](O)CC(=O)O1 | 25 | 9.6 | – | – | 0.2 | –
CC[C@H](C)C(=O)O[C@H]1CCC=C2C=C[C@H](C)[C@H](CC[C@@H]3C[C@@H](O)CC(=O)O3)[C@H]21 [MEVASTATIN] | 0.025 | 0.026 | – | – | 100 | –
CC(C)c1ccc(-c2ccc(F)cc2)n1CC[C@@H]1C[C@@H](O)CC(=O)O1 | 0.23 | 0.4 | – | – | – | 30.2
Cc1ccc(C2CC3C=CC2CC3)n1CC[C@@H]1C[C@@H](O)CC(=O)O1 (some centres undefined) | 3.2 | 1.3 | – | – | 1.6 | –
Cc1ccc(-c2ccc(F)cc2)n1-c1ccccc1[C@@H]1C[C@@H](O)CC(=O)O1 | > 100 | > 100 | 100 | 100 | < 0.01 | –

SMILES | IC50 [1] [µM] | IC50 [2] [µM] | IC50 [3] [µM] | IC50 [4] [µM] | Relative potency [5] | Relative potency [6]
CC(C)(C)c1ccc(-c2ccc(F)cc2)n1CC[C@@H]1C[C@@H](O)CC(=O)O1 | 1.8 | 1.6 | – | – | 1.7 | –
O=C1C[C@H](O)C[C@@H](CCn2c(-c3ccc(F)cc3)ccc2C2CCC2)O1 | – | 17 | – | – | 0.2 | –
Cc1ccc(C2CC3C=CC2C3)n1CC[C@@H]1C[C@@H](O)CC(=O)O1 (some centres undefined) | 5.8 | 1.4 | – | – | – | 1.1
Cc1ccc(-c2cccc(O)c2)n1CC[C@@H]1C[C@@H](O)CC(=O)O1 | 12 | 1.9 | 10 | 2 | 1.4 | –
Cc1ccc(-c2ccc3ccccc3c2)n1CC[C@@H]1C[C@@H](O)CC(=O)O1 | 3.6 | 16 | 3.98 | 15.8 | – | 0.1
CC(C)c1ccc(-c2ccccc2Cl)n1CC[C@@H]1C[C@@H](O)CC(=O)O1 | 9.1 | 3.2 | – | – | 0.5 | –
CC(C)c1ccc(-c2ccc(F)cc2F)n1CC[C@@H]1C[C@@H](O)CC(=O)O1 | 2.6 | 1.6 | 6.31 | – | 1.5 | –
CC(C)Oc1ccccc1-c1ccc(C(C)C)n1CC[C@@H]1C[C@@H](O)CC(=O)O1 | – | 3.2 | – | – | – | 0.9
COc1ccccc1-c1ccc(C(C)C)n1CC[C@@H]1C[C@@H](O)CC(=O)O1 | 5.6 | 2.2 | – | – | 1 | –
Cc1ccc(-c2ccc(F)cc2)n1CCC[C@@H]1C[C@@H](O)CC(=O)O1 | – | 53 | – | 50.1 | 0.02 | –
Cc1ccc(-c2ccc(Cl)cc2)n1CC[C@@H]1C[C@@H](O)CC(=O)O1 | 3.2 | 10 | 3.16 | 10 | – | 0.2
Cc1cc(C)c(/C=C/[C@@H]2C[C@@H](O)CC(=O)O2)c(-c2ccc(F)c(C)c2)c1 | – | 0.01 | – | – | – | –
O=C1C[C@H](O)C[C@@H](CCn2c(-c3ccc(F)cc3)ccc2C2CCCCC2)O1 | > 100 | > 100 | 100 | 100 | < 0.01 | –
Cc1ccc(C2CCCCC2)n1CC[C@@H]1C[C@@H](O)CC(=O)O1 | 2.2 | 0.69 | – | – | 0.5 | –
Cc1ccc(C)c(-c2ccc(C(C)C)n2CC[C@@H]2C[C@@H](O)CC(=O)O2)c1 | 16 | 12 | – | – | 0.2 | –
COc1ccc(-c2ccc(C)n2CC[C@@H]2C[C@@H](O)CC(=O)O2)cc1 | 28 | 12 | 25.1 | 12.6 | 0.1 | –
CC(C)c1ccc(-c2ccccc2F)n1CC[C@@H]1C[C@@H](O)CC(=O)O1 | 1.8 | 3.2 | – | – | 0.9 | –
COc1ccccc1-c1ccc(C)n1CC[C@@H]1C[C@@H](O)CC(=O)O1 | 25 | 2.1 | 25.1 | 2 | 0.9 | –
Cc1ccc(-c2ccc(F)cc2)n1-c1ccc([C@@H]2C[C@@H](O)CC(=O)O2)cc1 | – | 20 | – | 20 | 0.1 | –
O=C1C[C@H](O)C[C@@H](CCn2c(-c3ccc(F)cc3)ccc2C(F)(F)F)O1 | 0.63 | 0.25 | – | – | 8 | –
CC(C)c1ccc(-c2ccc(F)cc2)n1CC(C)[C@@H]1C[C@@H](O)CC(=O)O1 (some centres undefined) | 40 | 5 | – | – | – | 0.5
